The results in this text go back to ChEMBL document CHEMBL4190236, “New arylpyrazoline-coumarins: Synthesis and anti-inflammatory activity” (Eur J Med Chem, 2017).

Calls of active or inactive are those of the source. No cut-off for these calls is given here.

For orientation: inhibition means the drop in the measured response relative to a control, in per cent. As a reminder, the IC50 is the concentration needed to halve the response being measured. The term inhibition in vivo denotes the percentage by which the read-out fell short of the control.

Series [1] has as its system RAW264.7. In words: Anti-inflammatory activity in mouse RAW264.7 cells assessed as inhibition of LPS-induced TNFalpha release at 10 uM preincubated for 1 hr followed by LPS stimulation measured after 24 hrs by ELISA relative to control. It counts as functional. The gist of the method:
(§1)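 RAW264.7 cells (DMEM, 10% FBS, 37 °C, 5% CO2) plated at 7 × 10^4 cells/well and grown 24 h, then serum-starved 2.5 h. Exposed to 10 µM compound for 1 h, then LPS 1 µg/mL for 24 h. TNF-α or IL-6 in the medium quantified by mouse ELISA. Cytokine amount normalized to protein of viable cell pellets. Expressed as % inhibition.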
Background: An ELISA detects its analyte on a solid surface through an enzyme-linked reagent.

For series [2], the system named is RAW264.7. The series is described as follows: Anti-inflammatory activity in mouse RAW264.7 cells assessed as inhibition of LPS-induced IL-6 release at 10 uM preincubated for 1 hr followed by LPS stimulation measured after 24 hrs by ELISA relative to control. Format: functional. The gist of the method: as §1
For series [3], the system named is RAW264.7. The series is described as follows: Anti-inflammatory activity in mouse RAW264.7 cells assessed as inhibition of LPS-induced TNFalpha release preincubated for 1 hr followed by LPS stimulation measured after 24 hrs by ELISA. Format: functional, cell-based. In a few lines: (§2)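 Serum-starved (2.5 h) RAW264.7 cells were pretreated 1 h with a range of compound concentrations, then given LPS 1 µg/mL for 24 h. TNF-α or IL-6 in the medium was quantified by mouse ELISA and normalized to protein of viable cell pellets.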

The subject of series [4] is RAW264.7. In words: Anti-inflammatory activity in mouse RAW264.7 cells assessed as inhibition of LPS-induced IL-6 release preincubated for 1 hr followed by LPS stimulation measured after 24 hrs by ELISA. It counts as functional, cell-based. The gist of the method: as §2
For series [5], the system named is RAW264.7. The series is described as follows: Cytotoxicity against mouse RAW264.7 cells assessed reduction in cell viability at 10 to 40 uM by MTT assay. Format: cell-based. Particulars: raw264.7, 40 µM. In general terms: Tetrazolium assays rely on reduction of a dye to a coloured formazan, in cell work by metabolically active cells.
Series [6] concerns RAW264.7. In words: Anti-inflammatory activity in mouse RAW264.7 cells assessed as inhibition of LPS-induced nitric oxide production preincubated for 1 hr followed by LPS stimulation measured after 24 hrs by Griess assay. Format: functional, cell-based. In a few lines:
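Griess nitrite assay. RAW264.7 cells pretreated 1 h with compound, then LPS 1 µg/mL for 24 h. Supernatant mixed 1:1 with Griess reagent, OD read at 540 nm against a NaNO2 standard curve. At least three independent experiments, each in duplicate.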
Background: Nitrite, measured by Griess reagent, commonly stands in for NO production.

Series [7] relates to RAW264.7. The series is described as follows: Anti-inflammatory activity in mouse RAW264.7 cells assessed as inhibition of LPS-induced iNOS protein expression preincubated for 1 hr followed by LPS stimulation measured after 24 hrs by Western blot method. It counts as functional, cell-based. In a few lines: (§3)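 Cells grown 24 h, serum-starved 2.5 h, pretreated 1 h with compound, then LPS 1 µg/mL for 24 h. Lysed in RIPA on ice, run on 10% SDS-PAGE, transferred to PVDF. Probed overnight at 4 °C with primary antibody for iNOS (130 kDa) or COX-2 (72 kDa), then HRP secondary. β-actin as loading control. At least three independent experiments.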

Series [8] relates to RAW264.7. In words: Anti-inflammatory activity in mouse RAW264.7 cells assessed as inhibition of LPS-induced COX2 protein expression preincubated for 1 hr followed by LPS stimulation measured after 24 hrs by Western blot method. It counts as functional, cell-based. The gist of the method:
as §3

For series [9], the system named is Rattus norvegicus. In words: Anti-inflammatory activity in po dosed adjuvant-induced Sprague-Dawley rat arthritis model assessed as reduction in bone destruction administered once daily from day 14 to 28 post-immunization measured by H and E staining based histopathological analysis. Format: functional, organism-based. The gist of the method:
(§4)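 Male SD rats (180–200 g), 8 per group. Arthritis induced by one intradermal injection of 0.1 mL CFA (heat-killed M. butyricum in paraffin oil, 10 mg/mL) into the right hind paw. Test agent at 45 or 90 mg/kg, aspirin 50 mg/kg, in 0.5% CMC-Na, given intragastrically once daily on days 14–28. Right ankle joints taken at day 28, fixed, EDTA-decalcified, cut at 5 µm and H&E stained.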

The subject of series [10] is Rattus norvegicus. The series is described as follows: Anti-inflammatory activity in Sprague-Dawley rat assessed as inhibition of carrageenan-induced paw edema at 10 mg/kg, po administered 30 mins prior to carrageenan challenge measured after 1 hr relative to control. Format: functional. The gist of the method:
(§5)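 Male rats given test agent or diclofenac orally at 10 mg/kg, suspended in 0.5% Na CMC, 30 min before 0.1 mL of 1% (w/v) carrageenan injected into right hind paw. Vehicle control received 0.5% sodium CMC. Paw thickness measured at 1, 3 and 5 h. % inhibition calculated from paw oedema of treated versus control group. Table gives n = 5.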

Series [11] has as its system Rattus norvegicus. In words: Anti-inflammatory activity in Sprague-Dawley rat assessed as inhibition of carrageenan-induced paw edema at 10 mg/kg, po administered 30 mins prior to carrageenan challenge measured after 3 hrs relative to control. It counts as functional. In a few lines: as §5
Series [12] concerns Rattus norvegicus. The series is described as follows: Anti-inflammatory activity in Sprague-Dawley rat assessed as inhibition of carrageenan-induced paw edema at 10 mg/kg, po administered 30 mins prior to carrageenan challenge measured after 5 hrs relative to control. It counts as functional. In a few lines: as §5
For series [13], the system named is Rattus norvegicus. In words: Anti-inflammatory activity in po dosed adjuvant-induced Sprague-Dawley rat arthritis model assessed as reduction in synovial hyperplasia administered once daily from day 14 to 28 post-immunization measured by H and E staining based histopathological analysis. Format: functional, organism-based. In a few lines:
as §4

The test system of series [14] is Rattus norvegicus. In words: Anti-inflammatory activity in po dosed adjuvant-induced Sprague-Dawley rat arthritis model assessed as reduction in inflammatory cell infilteration administered once daily from day 14 to 28 post-immunization measured by H and E staining based histopathological analysis. Format: functional, organism-based. In a few lines: as §4
Series [15] has as its target Mitogen-activated protein kinase kinase kinase 7 (Mus musculus) (UniProt Q62073). The series is described as follows: Inhibition of LPS-induced TAK1 phosphorylation in mouse RAW264.7 cells preincubated for 1 hr followed by LPS stimulation measured after 30 min by Western blot method.
Series [16] shares this target. In words: Inhibition of TAK1 in mouse RAW264.7 cells assessed as reduction in LPS-induced MAPK p38 phosphorylation preincubated for 1 hr followed by LPS stimulation measured after 30 mins by Western blot method.
For series [17] the target is unchanged. In words: Inhibition of TAK1 in mouse RAW264.7 cells assessed as inhibition of LPS-induced NFkB activation by measuring reduction in nuclear translocation of p65 at 2.5 to 10 uM preincubated for 1 hr followed by LPS stimulation measured after 3 hrs by Western blot method.
For series [18] the target is unchanged. The series is described as follows: Inhibition of TAK1 in mouse RAW264.7 cells assessed as inhibition of LPS-induced NFkB activation by measuring reduction in nuclear translocation of p65 at 2.5 to 10 uM preincubated for 1 hr followed by LPS stimulation measured after 3 hrs by DAPI staining based immunofluorescence assay.
In series [19] the target is Transcription factor p65 (Mus musculus) (UniProt Q04207). The series is described as follows: Inhibition of LPS-induced NFkB activation in mouse RAW264.7 cells assessed as reduction in nuclear translocation of p65 at 20 uM preincubated for 1 hr followed by LPS stimulation measured after 3 hrs by Western blot method. Format: cell-based.
Chain of Transcription factor p65 (Mus musculus) (Q04207 whole entry): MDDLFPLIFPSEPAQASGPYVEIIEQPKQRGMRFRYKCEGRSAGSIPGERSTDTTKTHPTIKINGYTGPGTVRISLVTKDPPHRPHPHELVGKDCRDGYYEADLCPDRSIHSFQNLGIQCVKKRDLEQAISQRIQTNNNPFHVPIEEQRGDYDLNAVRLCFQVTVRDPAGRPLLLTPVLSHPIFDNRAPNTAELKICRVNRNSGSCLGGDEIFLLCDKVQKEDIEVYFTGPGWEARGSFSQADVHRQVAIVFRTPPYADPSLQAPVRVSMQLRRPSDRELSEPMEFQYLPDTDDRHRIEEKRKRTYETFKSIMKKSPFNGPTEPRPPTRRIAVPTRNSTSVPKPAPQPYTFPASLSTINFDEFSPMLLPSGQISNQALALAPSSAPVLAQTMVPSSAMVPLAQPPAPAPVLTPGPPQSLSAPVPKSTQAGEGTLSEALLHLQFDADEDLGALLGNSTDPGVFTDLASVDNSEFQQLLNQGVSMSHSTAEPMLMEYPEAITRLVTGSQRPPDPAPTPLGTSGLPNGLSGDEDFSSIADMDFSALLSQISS

Chain of Mitogen-activated protein kinase kinase kinase 7 (Mus musculus) (Q62073 whole entry, looked up): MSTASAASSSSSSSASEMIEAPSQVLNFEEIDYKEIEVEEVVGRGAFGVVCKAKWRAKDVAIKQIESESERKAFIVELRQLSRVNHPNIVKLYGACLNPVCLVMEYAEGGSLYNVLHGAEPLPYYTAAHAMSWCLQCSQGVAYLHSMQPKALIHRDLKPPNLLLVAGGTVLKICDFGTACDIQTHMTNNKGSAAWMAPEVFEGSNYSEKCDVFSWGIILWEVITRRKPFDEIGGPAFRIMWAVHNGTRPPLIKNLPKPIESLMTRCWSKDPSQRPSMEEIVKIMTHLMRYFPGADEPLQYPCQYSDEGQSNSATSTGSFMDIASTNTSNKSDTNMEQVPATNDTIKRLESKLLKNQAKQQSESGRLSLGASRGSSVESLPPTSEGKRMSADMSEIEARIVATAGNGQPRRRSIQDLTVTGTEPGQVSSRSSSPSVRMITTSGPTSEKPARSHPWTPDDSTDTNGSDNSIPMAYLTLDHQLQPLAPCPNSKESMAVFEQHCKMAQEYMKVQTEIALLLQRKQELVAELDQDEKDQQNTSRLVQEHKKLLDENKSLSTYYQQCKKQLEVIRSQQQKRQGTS

Turning to `COc1ccc(-c2coc3cc(OCC(=O)N4N=C(c5cc6ccccc6oc5=O)CC4c4ccc(C(F)(F)F)cc4)ccc3c2=O)cc1` (stereo not drawn), the inhibition at 10 µM in the series on RAW264.7 [1] amounted to 40.4%; in the series on RAW264.7 [2], 41.2%. Moreover, the half-maximal inhibitory concentration (IC50) worked out at 16.8 µM in the series on RAW264.7 [3] and 14.2 µM in the series on RAW264.7 [4]. The Activity result in the series with RAW264.7 [5] is “Non-Toxic”; in the series on RAW264.7 [6], “Dose-dependent effect”; with RAW264.7 [7], “Dose-dependent effect”; in the series with RAW264.7 [8], “Dose-dependent effect”; in the series with Rattus norvegicus [9], “Dose-dependent effect”; with Rattus norvegicus [13] it was “Dose-dependent effect”. Also, the Activity result in the series on Rattus norvegicus [14] was “Dose-dependent effect”. Further, the figures for the inhibition in vivo at 10 mg/kg in the series with Rattus norvegicus [10], with Rattus norvegicus [11] and in the series on Rattus norvegicus [12] were 49%, 60% and 59%, respectively. Further, the inhibition entry in series [15] and in [16] was “Dose-dependent effect” each time. In addition, the inhibition result in [17] and in [18] was “Active” in each case.
For `O=C(O)Cc1ccccc1Nc1c(Cl)cccc1Cl` [DICLOFENAC], the inhibition in vivo at 10 mg/kg in the series on Rattus norvegicus [10] was found to be 41%; in the series with Rattus norvegicus [11] it was 77%; in the series on Rattus norvegicus [12], 48%.
As to `CC(C)NCC(=O)N1N=C(c2cc3ccccc3oc2=O)CC1c1ccccc1C(F)(F)F` (stereo not drawn), the inhibition in vivo at 10 mg/kg in the series with Rattus norvegicus [10] was 17%; in the series on Rattus norvegicus [11], 20%; in the series with Rattus norvegicus [12], 13%.
With `C=CCN(CC=C)CC(=O)N1N=C(c2cc3ccccc3oc2=O)CC1c1ccccc1C(F)(F)F` (stereo not drawn), the inhibition entry in the series on RAW264.7 [1] and in the series on RAW264.7 [2] was “Active” in each case. For the same molecule, the inhibition in vivo at 10 mg/kg in the series with Rattus norvegicus [10] turned out to be 28%; in the series with Rattus norvegicus [11], 49%; in the series on Rattus norvegicus [12], 45%.
Consider `O=C(CN1CCCCC1)N1N=C(c2cc3ccccc3oc2=O)CC1c1ccc(C(F)(F)F)cc1` (stereo not drawn), for which the inhibition result with RAW264.7 [1] and with RAW264.7 [2] was “Active” throughout. The inhibition in vivo at 10 mg/kg stood at 32% with Rattus norvegicus [10], 41% in the series with Rattus norvegicus [11] and 36% in the series with Rattus norvegicus [12].
For the molecule `Cc1ccc(-c2cc(C(F)(F)F)nn2-c2ccc(S(N)(=O)=O)cc2)cc1` [CELECOXIB], the values for the inhibition in vivo at 10 mg/kg in the series on Rattus norvegicus [10], in the series on Rattus norvegicus [11] and in the series with Rattus norvegicus [12] were 55%, 59% and 61%, respectively.
On to `Cc1ccc(S(=O)(=O)/C=C/C#N)cc1`, for which the inhibition entry in series [19] was “Active”.
